Here are results for 31 compounds from ChEMBL document CHEMBL1134269, “Structure-affinity relationships of a unique nicotinic ligand: N(1)-dimethyl-N(4)-phenylpiperazinium iodide (DMPP)” (J Med Chem, 2001).

Molecules are shown by their SMILES.

Assay [1] addresses Neuronal acetylcholine receptor; alpha4/beta2 (Rattus norvegicus, UniProt P09483+P12390). The experiment in a line: Binding affinity against nicotinic receptors from rat brain using [3H]cytisine as radioligand. The procedure, abridged: (§1)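 Rat brain homogenate membranes (15 mg wet tissue) in 50 mmol Tris-HCl, pH 7.4 at 2 °C, with NaCl, KCl, MgCl₂ and CaCl₂. Incubated 75 min at 2 °C with 2 nmol [³H]-cytisine. Separated by GF/C filtration. Nonspecific binding defined with […] (–)-nicotine bitartrate. Ki calculated by Cheng-Prusoff using Kd 1.5 nmol.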

Assay [2] concerns Mus musculus. Briefly: Effect(%) respect to that of 5 ug/kg of morphine injected intracerebroventricularly. The assay is classed as functional. The procedure, abridged: (§2)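 Mouse hot-plate test with compounds given icv. Minimum analgesic dose recorded; efficacy expressed relative to 5 μg morphine icv. Nicotinic origin of analgesia tested by reversal with mecamylamine 2 mg/kg i.p.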

Assay [3] relates to Mus musculus. The experiment in a line: Minimal analgesic dose of compound injected intracerebroventricularly. The assay is classed as functional. The procedure, abridged: as §2
Assay [4] in a line: Compound was evaluated for pKi. The procedure, abridged:
as §1

The target in assay [5] is Neuronal acetylcholine receptor subunit alpha-7 (Rattus norvegicus, UniProt Q05941). Briefly: compound was evaluated for pKi.
Neuronal acetylcholine receptor subunit alpha-7, sequence (Q05941 whole entry): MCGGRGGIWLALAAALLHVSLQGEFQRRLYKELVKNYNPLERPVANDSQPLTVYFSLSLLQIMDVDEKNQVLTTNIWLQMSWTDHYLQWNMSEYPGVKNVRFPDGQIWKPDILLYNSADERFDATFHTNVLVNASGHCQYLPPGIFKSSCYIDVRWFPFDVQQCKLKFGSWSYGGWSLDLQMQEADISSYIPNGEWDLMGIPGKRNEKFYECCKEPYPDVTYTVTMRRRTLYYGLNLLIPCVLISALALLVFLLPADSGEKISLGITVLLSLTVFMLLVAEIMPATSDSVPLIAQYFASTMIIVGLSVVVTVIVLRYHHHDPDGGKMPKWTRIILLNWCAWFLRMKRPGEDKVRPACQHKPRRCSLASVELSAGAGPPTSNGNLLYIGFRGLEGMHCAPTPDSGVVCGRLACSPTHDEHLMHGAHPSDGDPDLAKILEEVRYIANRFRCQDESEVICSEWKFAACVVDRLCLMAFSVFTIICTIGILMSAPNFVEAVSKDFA

Neuronal acetylcholine receptor; alpha4/beta2, sequence (P09483 whole entry): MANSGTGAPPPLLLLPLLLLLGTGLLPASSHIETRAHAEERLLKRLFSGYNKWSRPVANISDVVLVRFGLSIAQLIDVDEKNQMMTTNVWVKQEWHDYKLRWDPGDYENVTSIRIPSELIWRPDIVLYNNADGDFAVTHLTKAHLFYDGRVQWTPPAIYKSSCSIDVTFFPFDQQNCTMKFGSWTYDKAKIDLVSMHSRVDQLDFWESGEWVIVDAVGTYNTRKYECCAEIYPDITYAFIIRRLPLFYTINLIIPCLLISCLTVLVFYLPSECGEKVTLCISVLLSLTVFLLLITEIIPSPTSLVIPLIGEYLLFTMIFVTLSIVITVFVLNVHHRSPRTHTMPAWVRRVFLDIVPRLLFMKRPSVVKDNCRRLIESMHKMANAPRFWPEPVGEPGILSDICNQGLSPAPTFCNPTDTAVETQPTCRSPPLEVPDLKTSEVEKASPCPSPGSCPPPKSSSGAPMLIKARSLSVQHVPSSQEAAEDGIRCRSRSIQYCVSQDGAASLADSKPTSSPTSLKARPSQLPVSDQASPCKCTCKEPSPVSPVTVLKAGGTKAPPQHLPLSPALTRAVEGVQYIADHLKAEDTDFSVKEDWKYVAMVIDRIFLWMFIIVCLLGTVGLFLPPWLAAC
Neuronal acetylcholine receptor; alpha4/beta2, sequence (P12390 whole entry): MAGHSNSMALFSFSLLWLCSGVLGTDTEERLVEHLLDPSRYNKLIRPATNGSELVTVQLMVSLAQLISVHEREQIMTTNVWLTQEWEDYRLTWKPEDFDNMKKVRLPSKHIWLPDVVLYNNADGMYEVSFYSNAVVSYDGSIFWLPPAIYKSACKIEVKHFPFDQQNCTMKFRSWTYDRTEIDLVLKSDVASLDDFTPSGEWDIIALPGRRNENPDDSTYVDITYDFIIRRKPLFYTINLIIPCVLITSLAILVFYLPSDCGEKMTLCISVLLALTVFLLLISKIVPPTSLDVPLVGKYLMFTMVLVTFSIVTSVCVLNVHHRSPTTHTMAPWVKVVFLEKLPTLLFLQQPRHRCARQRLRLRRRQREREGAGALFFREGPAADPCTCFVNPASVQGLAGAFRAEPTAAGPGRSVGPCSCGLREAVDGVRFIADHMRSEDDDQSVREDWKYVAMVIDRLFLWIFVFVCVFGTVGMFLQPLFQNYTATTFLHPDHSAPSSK

Broadly, the Ki is the dissociation constant of the complex between target and ligand, obtained from inhibition or displacement. With `O=C(O)C(=O)O.c1cncc(N2CCNCC2)c1`, the affinity in assay [1] corresponds to a Ki of 0.09 µM. Also, in assay [2], the Efficacy was determined as 51.1%. Moreover, in assay [3], the M.A.D is 50 µg/kg. For the same compound, in assay [4], the “Log Ki” value was -7.05. On to `CN1CCN(c2cccc(F)c2)CC1.O=C(O)C(=O)O`, for which, in assay [1], the affinity, expressed as Ki, was 6.5 µM. In assay [4], the “Log Ki” value is -5.19. `CC(=O)c1ccc(N2CCNCC2)cc1` gave a Ki in assay [1] of over 10 µM.

In the case of `CC(=O)Nc1cccc(N2CCN(C)CC2)c1`, the Ki in assay [1] was over 10 µM.

In assay [1], `Cc1cccc(N2CCN(C)CC2)c1` displayed a Ki of over 10 µM.

Regarding `O=[N+]([O-])c1cccc(N2CCNCC2)c1`, the Ki in assay [1] was over 10 µM. The same measure, in the same setting: in the case of `Fc1cccc(N2CCNCC2)c1` it was over 10 µM; in that of `CN1CCN(c2cccc(C#N)c2)CC1`, over 10 µM; in that of `CN1CCN(c2ccc(O)cc2)CC1`, over 10 µM. Still for that read-out and setting: in the case of `CN1CCN(c2cccc(O)c2)CC1` it was over 10 µM.

Consider `c1cc2c(cc1N1CCNCC1)OCO2`, for which, in assay [1], the Ki is over 10 µM. Still for that read-out and setting: in the case of `FC(F)(F)c1cccc(N2CCNCC2)c1` it was over 10 µM. In assay [1], `C[N+]1(C)CCN(c2ccc3c(c2)OCO3)CC1.[I-]` gave a Ki of 0.672 µM. Besides, in assay [4], the “Log Ki” value was -6.17. Regarding `CN1CCN(c2cccc(N)c2)CC1`, affinity in assay [1] was put at a Ki of 0.18 µM. Moreover, the “Log Ki” value in assay [4] is given as -6.74. Consider `Cc1ccccc1N1CCN(C)CC1`, for which the Ki in assay [1] is over 10 µM.

`CN1CCN(C2=CC(=O)CC2)CC1` showed a Ki in assay [1] of over 10 µM. As to `CN1CCN(C2=CC(=O)CCC2)CC1`, in assay [1], the Ki is over 10 µM.

`CC(=O)c1ccc(N2CCN(C)CC2)cc1` returned a Ki in assay [1] of over 10 µM. On the same count and under the same terms, in the case of `CN1CCN(c2cccc(C(F)(F)F)c2)CC1` it was over 10 µM; in that of `CN1CCN(c2ccc3c(c2)OCO3)CC1`, over 10 µM. Still for that read-out and setting: in the case of `CN1CC=C(c2ccccc2)CC1` it was over 10 µM.

`CN1CCN(c2cccnn2)CC1.O=C(O)C(=O)O` returned a Ki in assay [1] of 0.386 µM. For the same compound, the “Log Ki” value in assay [4] is recorded as -6.41.

`c1cc(N2CCNCC2)ccn1`: the Ki in assay [1] is over 10 µM. On the same count and under the same terms, in the case of `Fc1ccc(N2CCNCC2)cc1` it was over 10 µM; in that of `CN1CCN(c2ccc([N+](=O)[O-])cc2)CC1`, over 10 µM. On the same count and under the same terms, in the case of `CN1CCN(c2ccc(F)cc2)CC1` it was over 10 µM. For `CC(=O)Oc1cccc(N2CCN(C)CC2)c1`, the Ki was 0.8 µM in assay [1] and 0.794 µM in assay [5].

`CN1CCN(c2ccc(N)cc2)CC1`: the Ki in assay [1] is over 10 µM. Same read-out and setting: in the case of `CN1CCN(c2cccc(Cl)c2)CC1` it was over 10 µM; in that of `CN1CCC(c2ccccc2)CC1`, over 10 µM. Compound `CN1CC=C(c2cccnc2)CC1.Cl` registered an Efficacy in assay [2] of 36.5%. The compound also displayed a M.A.D in assay [3] of 1 µg/kg.
